Laboratory results taken from ChEMBL document CHEMBL1799971, “Bivalent dopamine D2 receptor ligands: synthesis and binding properties” (J Med Chem, 2011).
Active and inactive are the calls of the source. No cut-off for these calls is given here.

Columns and labels:
[1] = target: D(1A) dopamine receptor (Sus scrofa, UniProt P50130); assay: Displacement of [3H]SCH23390 from D1 receptor from porcine cerebral cortex homogenates; assay type: tissue-based
Procedure, shortened: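 Porcine cerebral cortex homogenate membranes at 40–60 μg/mL protein (Lowry, BSA standard). Competition curves were fitted to a sigmoid by nonlinear regression, with log EC50 and Hill coefficient as free parameters.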

[2] = target: T1, D(4) dopamine receptor (Homo sapiens, UniProt P21917); assay: Displacement of [3H]spiperone from human D4.4 receptor expressed in CHO cells; assay type: cell-based
T1 sequence (P21917 whole entry): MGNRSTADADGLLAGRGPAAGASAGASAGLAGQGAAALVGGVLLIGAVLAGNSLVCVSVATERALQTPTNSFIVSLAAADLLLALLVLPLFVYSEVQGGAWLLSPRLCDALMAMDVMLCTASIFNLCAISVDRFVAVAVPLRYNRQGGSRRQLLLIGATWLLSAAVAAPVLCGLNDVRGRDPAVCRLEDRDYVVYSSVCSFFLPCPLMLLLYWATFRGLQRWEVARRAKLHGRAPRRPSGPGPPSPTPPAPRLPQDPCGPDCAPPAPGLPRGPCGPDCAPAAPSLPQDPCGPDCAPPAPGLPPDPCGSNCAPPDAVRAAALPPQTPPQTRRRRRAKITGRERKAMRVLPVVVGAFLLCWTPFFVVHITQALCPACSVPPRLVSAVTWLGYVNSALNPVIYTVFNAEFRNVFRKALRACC

[3] = target: D(3) dopamine receptor (Homo sapiens, UniProt P35462); assay: Displacement of [3H]spiperone from human D3 receptor expressed in CHO cells; assay type: cell-based
Chain of D(3) dopamine receptor (P35462 whole entry): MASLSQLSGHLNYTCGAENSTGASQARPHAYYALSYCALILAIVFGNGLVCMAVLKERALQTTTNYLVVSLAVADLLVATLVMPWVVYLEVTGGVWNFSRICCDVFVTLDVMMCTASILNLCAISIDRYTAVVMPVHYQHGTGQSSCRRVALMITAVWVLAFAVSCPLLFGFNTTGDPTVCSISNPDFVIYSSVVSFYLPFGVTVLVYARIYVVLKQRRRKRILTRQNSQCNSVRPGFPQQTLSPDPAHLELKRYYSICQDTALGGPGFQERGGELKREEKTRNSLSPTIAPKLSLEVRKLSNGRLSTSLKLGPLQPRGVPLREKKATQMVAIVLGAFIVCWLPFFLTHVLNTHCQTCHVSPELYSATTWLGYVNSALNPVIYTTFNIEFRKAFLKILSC

[4] = target: T2, D(2) dopamine receptor (Homo sapiens, UniProt P14416); assay: Displacement of [3H]spiperone from human D2long receptor expressed in CHO cells
T2 sequence (P14416 whole entry): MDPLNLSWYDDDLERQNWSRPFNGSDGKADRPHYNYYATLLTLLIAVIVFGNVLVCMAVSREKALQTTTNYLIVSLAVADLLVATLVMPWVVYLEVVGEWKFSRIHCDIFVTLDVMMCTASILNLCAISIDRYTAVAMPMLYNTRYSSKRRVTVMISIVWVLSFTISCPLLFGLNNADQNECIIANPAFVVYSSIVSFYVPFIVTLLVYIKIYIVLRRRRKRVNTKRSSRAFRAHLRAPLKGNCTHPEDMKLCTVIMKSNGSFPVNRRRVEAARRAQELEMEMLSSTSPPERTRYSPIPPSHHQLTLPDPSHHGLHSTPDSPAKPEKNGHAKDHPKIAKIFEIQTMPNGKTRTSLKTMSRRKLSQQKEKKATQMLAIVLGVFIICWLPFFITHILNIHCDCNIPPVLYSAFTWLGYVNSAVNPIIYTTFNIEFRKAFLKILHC

[5] = target: T2, D(2) dopamine receptor; assay: Displacement of [3H]spiperone from human D2short receptor expressed in CHO cells; assay type: cell-based
[6] = organism: Homo sapiens; assay: Selectivity ratio of Ki for human D4.4 receptor to Ki for human D3 receptor
[7] = target: T2, D(2) dopamine receptor; assay: Displacement of [3H]spiperone from human D2short receptor expressed in CHO cells in presence of 100 mM sodium chloride; assay type: cell-based
Procedure, shortened: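 Buffer was 50 mM Tris, 1.0 mM EDTA, 5.0 mM MgCl2, 100 μg/mL bacitracin and 5 μg/mL soybean trypsin inhibitor, pH 7.4, plus NaCl at a final 100 mM. Curves were fitted by sigmoidal nonlinear regression with a free Hill coefficient.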

[8] = target: T2, D(2) dopamine receptor; assay: Displacement of [3H]spiperone from human D2 receptor expressed in CHO cells assessed as dissociation half life; assay type: cell-based
[9] = target: T2, D(2) dopamine receptor; assay: Antagonist activity at human D2long receptor expressed in CHO10001 cells assessed as inhibition of agonist-stimulated [3H]thymidine incorporation into cells by mitogenesis assay; assay type: functional, cell-based

Chain of D(1A) dopamine receptor (P50130 whole entry): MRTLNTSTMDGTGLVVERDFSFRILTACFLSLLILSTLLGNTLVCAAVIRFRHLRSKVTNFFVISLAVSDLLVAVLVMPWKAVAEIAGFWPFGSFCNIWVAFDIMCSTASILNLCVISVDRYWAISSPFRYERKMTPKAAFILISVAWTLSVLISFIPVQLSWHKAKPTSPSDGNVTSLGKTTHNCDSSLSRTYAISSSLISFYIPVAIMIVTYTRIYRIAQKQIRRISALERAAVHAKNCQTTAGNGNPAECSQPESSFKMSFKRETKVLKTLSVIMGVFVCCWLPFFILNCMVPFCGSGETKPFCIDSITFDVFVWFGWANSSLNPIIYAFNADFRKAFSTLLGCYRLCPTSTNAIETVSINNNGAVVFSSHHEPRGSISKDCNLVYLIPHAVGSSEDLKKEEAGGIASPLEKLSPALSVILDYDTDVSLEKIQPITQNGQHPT

Compound	Ki [1] [nM]	Ki [2] [nM]	Ki [3] [nM]	Ki [4] [nM]	Ki [5] [nM]	Ratio Ki [6]	Ki [7] [nM]	T1/2 [8] [h]	inhibition [9]
COc1cc(CN2CCN(C)CC2)ccc1OCCCc1cn(CCCCCCCCn2cc(CCCOc3ccc(CN4CCN(c5ccccc5OC)CC4)cc3OC)nn2)nn1	980	12	–	–	–	–	–	–	–
COc1cc(CN2CCN(c3ccccc3OC)CC2)ccc1OCc1cn(CCOCCOCCn2cc(COc3ccc(CN4CCN(c5ccccc5OC)CC4)cc3OC)nn2)nn1	390	6.8	36	3.3	3.4	–	–	–	–
COc1cc(CN2CCN(c3ccccc3OC)CC2)ccc1OCCCc1cn(CCCCCCCCn2cc(CCCOc3ccc(CN4CCN(C5CCCCC5)CC4)cc3OC)nn2)nn1	480	19	–	–	–	–	–	–	–
COc1cc(CN2CCN(c3ccccc3OC)CC2)ccc1OCCCc1cn(CCOCCOCCOCCn2cc(CCCOc3ccc(CN4CCN(c5ccccc5OC)CC4)cc3OC)nn2)nn1	270	19	72	4.8	6.2	–	–	–	–
COc1cc(CN2CCN(c3ccccc3OC)CC2)ccc1OCCCc1cn(CCCCCCCCCCn2cc(CCCOc3ccc(CN4CCN(c5ccccc5OC)CC4)cc3OC)nn2)nn1	250	19	96	23	17	–	–	–	–
CCCc1cn(CCCCCCCCn2cc(CCCOc3ccc(CN4CCN(c5ccccc5OC)CC4)cc3OC)nn2)nn1	400	14	230	36	32	–	–	–	–
COc1cc(CN2CCN(c3ccccc3OC)CC2)ccc1OCc1cn(CCCCCCCCn2cc(COc3ccc(CN4CCN(c5ccccc5OC)CC4)cc3OC)nn2)nn1	210	5.4	31	16	25	5	–	–	–
CCCCn1cc(CCCOc2ccc(CN3CCN(c4ccccc4OC)CC3)cc2OC)nn1	1500	7.2	–	–	–	80	35	2	Active
COc1cc(CN2CCN(c3ccccc3OC)CC2)ccc1OCCCc1cn(CCOCCOCCn2cc(CCCOc3ccc(CN4CCN(c5ccccc5OC)CC4)cc3OC)nn2)nn1	220	12	61	2.8	3.7	–	–	–	–
CCCCn1cc(CCCCOc2ccc(CN3CCN(c4ccccc4OC)CC3)cc2OC)nn1	2500	13	590	52	67	–	–	–	–
CCOCCn1cc(CCCOc2ccc(CN3CCN(c4ccccc4OC)CC3)cc2OC)nn1	870	6.4	250	18	16	–	–	–	–
CCOCCn1cc(COc2ccc(CN3CCN(c4ccccc4OC)CC3)cc2OC)nn1	3800	8.4	440	68	100	–	–	–	–
COc1cc(CN2CCN(c3ccccc3OC)CC2)ccc1OCCCc1cn(CCCCCCCCn2cc(CCCOc3ccc(CN4CCN(c5ccccc5OC)CC4)cc3OC)nn2)nn1	220	15	–	–	–	5	12	2.17	Active
COc1cc(CN2CCN(c3ccccc3OC)CC2)ccc1OCCCCc1cn(CCCCCCCCCCn2cc(CCCCOc3ccc(CN4CCN(c5ccccc5OC)CC4)cc3OC)nn2)nn1	300	11	74	17	8.2	–	–	–	–
CCCCn1cc(COc2ccc(CN3CCN(c4ccccc4OC)CC3)cc2OC)nn1	2300	3.3	320	63	70	80	–	–	–
